In ChEMBL document CHEMBL4004857, “Synthesis and biological evaluation of novel pyrazolic chalcone derivatives as novel hepatocellular carcinoma therapeutics” (Eur J Med Chem, 2017):
pIC50: −log10 of the molar value. The source made the active and inactive calls. The calls are words filed in the database; no cut-off is given here.

Tests used:
Homo sapiens = species on record: Homo sapiens; test: Inhibition of tubulin polymerization (unknown origin)
Huh-7 [1] = test: Cytotoxicity against human HuH7 cells assessed as growth inhibition after 72 hrs by SRB assay; assay type: functional, cell-based; conditions: Huh-7, 72 h
Summary of the method: (§1)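 Cells seeded at 2000–3000 per well and grown 24 h at 37C, then treated in triplicate with compounds dissolved in DMSO over a 40–0.3 range for 72 h. Cells were fixed with 10% TCA for 1 h, stained with 0.4% SRB in 1% acetic acid, washed with 1% acetic acid and air-dried. Bound dye was solubilized in 10 mM Tris base and read at 515 nm. % inhibition and IC50 were calculated against DMSO-only controls.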

HCT-116 = test: Cytotoxicity against human HCT116 cells assessed as growth inhibition after 72 hrs by SRB assay; assay type: functional, cell-based; conditions: HCT-116, 72 h; summary of the method: as §1
MCF7 = test: Cytotoxicity against human MCF7 cells assessed as growth inhibition after 72 hrs by SRB assay; assay type: functional, cell-based; conditions: MCF7, 72 h; summary of the method: as §1
HepG2 [2] = test: Induction of apoptosis in human HepG2 cells assessed as condensed nuclei at cytotoxic IC100 measured after 72 hrs by light microscopic method; assay type: functional, cell-based
SNU-475 [3] = test: Growth inhibition of human SNU475 cells at cytotoxic IC100 measured every 10 mins for first 24 hrs and every 30 mins for remaining 48 hrs by RT-CES analysis; assay type: functional, cell-based
Mahlavu [4] = test: Cytotoxicity against human Mahlavu cells assessed as growth inhibition after 72 hrs by SRB assay; assay type: functional, cell-based; summary of the method: as §1
HepG2 [5] = test: Cytotoxicity against human HepG2 cells assessed as growth inhibition after 72 hrs by SRB assay; assay type: functional, cell-based; conditions: HepG2, 72 h; summary of the method: as §1
SNU-475 [6] = test: Induction of apoptosis in human SNU475 cells assessed as condensed nuclei at cytotoxic IC100 measured after 72 hrs by light microscopic method; assay type: functional, cell-based
Huh-7 [7] = test: Growth inhibition of human HuH7 cells at cytotoxic IC100 measured every 10 mins for first 24 hrs and every 30 mins for remaining 48 hrs by RT-CES analysis; assay type: functional, cell-based
HepG2 [8] = test: Induction of apoptosis in human HepG2 cells assessed as condensed nuclei at cytotoxic IC100 measured after 48 hrs by DAPI/Annexin-V-Fluos staining based fluorescent microscopic method; assay type: functional, cell-based
Summary of the method: (§2)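 Cells on coverslips were treated after 24 h in culture and stained 48 h later with Annexin-V-Fluos plus DAPI nuclear stain. Cells were then examined by fluorescence microscopy for Annexin V-positive cells with condensed nuclei.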

SNU-475 [9] = test: Cytotoxicity against human SNU475 cells assessed as growth inhibition after 72 hrs by SRB assay; assay type: functional, cell-based; conditions: SNU-475, 72 h; summary of the method: as §1
SNU-475 [10] = test: Induction of apoptosis in human SNU475 cells assessed as PARP cleavage at cytotoxic IC100 measured after 24 hrs by Western blot method; assay type: functional, cell-based
Mahlavu [11] = test: Growth inhibition of human Mahlavu cells at cytotoxic IC100 measured every 10 mins for first 24 hrs and every 30 mins for remaining 48 hrs by RT-CES analysis; assay type: functional, cell-based
HepG2 [12] = test: Growth inhibition of human HepG2 cells at cytotoxic IC100 measured every 10 mins for first 24 hrs and every 30 mins for remaining 48 hrs by RT-CES analysis; assay type: functional, cell-based
SNU-475 [13] = test: Induction of apoptosis in human SNU475 cells assessed as condensed nuclei at cytotoxic IC100 measured after 48 hrs by DAPI/Annexin-V-Fluos staining based fluorescent microscopic method; assay type: functional, cell-based; summary of the method: as §2
MRC5 = test: Cytotoxicity against human MRC5 cells assessed as growth inhibition after 72 hrs by SRB assay; assay type: cell-based; conditions: mrc5; summary of the method: as §1
HepG2 [14] = test: Induction of apoptosis in human HepG2 cells assessed as PARP cleavage at cytotoxic IC100 measured after 24 hrs by Western blot method; assay type: functional, cell-based
MCF-12A = test: Cytotoxicity against human MCF12A cells assessed as growth inhibition after 72 hrs by SRB assay; assay type: cell-based; summary of the method: as §1

SMILES	inhibition (Homo sapiens)	pIC50 (Huh-7 [1])	pIC50 (HCT-116)	pIC50 (MCF7)	further results
COc1cc(C(=O)/C=C/c2cn(-c3ccccc3)nc2-c2ccsc2)cc(OC)c1OC	inactive	5.44	5.49	5.31	
COc1cc(OC)c(C(=O)/C=C/c2cn(-c3ccccc3)nc2-c2ccncc2)c(OC)c1	inactive	5.59	6.22	5.80	Activity (HepG2 [2]): Active; growth inhibition (GI) (SNU-475 [3]): Active; pIC50 (Mahlavu [4]): 5.96; pIC50 (HepG2 [5]): 5.77; Activity (SNU-475 [6]): Active; growth inhibition (GI) (Huh-7 [7]): Active; Activity (HepG2 [8]): Active; pIC50 (SNU-475 [9]): 5.85; Activity (SNU-475 [10]): Active; growth inhibition (GI) (Mahlavu [11]): Active; growth inhibition (GI) (HepG2 [12]): Active; Activity (SNU-475 [13]): Active; IC50 (MRC5): Non-Toxic; Activity (HepG2 [14]): Active; pIC50 (MCF-12A): 5.09
COc1ccc(OC)c(C(=O)/C=C/c2cn(-c3ccccc3)nc2-c2ccsc2)c1	inactive	5.68	5.47	6.40	
O=C(/C=C/c1cn(-c2ccccc2)nc1-c1ccc2c(c1)OCO2)c1ccccn1	inactive	5.47	5.17	5.39	
COc1cc(C(=O)/C=C/c2cn(-c3ccccc3)nc2-c2cccnc2)cc(OC)c1OC	inactive	5.72	5.07	4.84	
Nc1nc(Cl)nc2c1ncn2[C@H]1C[C@H](O)[C@@H](CO)O1 [CLADRIBINE]		5.74	6.52	5.70	
COc1cc(OC)c(C(=O)/C=C/c2cn(-c3ccccc3)nc2-c2ccc3c(c2)OCO3)c(OC)c1	inactive	5.17	4.97	4.94	
O=C(/C=C/c1cn(-c2ccccc2)nc1-c1ccc2c(c1)OCO2)c1cccnc1	inactive	5.47	5.42	5.66	
O=C(/C=C/c1cn(-c2ccccc2)nc1-c1cccnc1)c1c[nH]c2ccccc12	inactive	5.49	5.19	5.59	
COc1ccc(C(=O)/C=C/c2cn(-c3ccccc3)nc2-c2cccnc2)c(OC)c1OC	inactive	5.64	5.96	5.85	
COc1ccc(C(=O)/C=C/c2cn(-c3ccccc3)nc2-c2ccc3c(c2)OCO3)c(OC)c1OC	inactive	4.97	5.49	5.13	
COc1ccc(C(=O)/C=C/c2cn(-c3ccccc3)nc2-c2cccnc2)c(OC)c1	inactive	5.62	5.89	5.64	
O=c1[nH]cc(F)c(=O)[nH]1 [FLUOROURACIL]		4.68	4.74	5.85	
O=C(/C=C/c1cn(-c2ccccc2)nc1-c1ccncc1)c1ccsc1	inactive	5.66	5.96	5.82	
COc1ccc(C(=O)/C=C/c2cn(-c3ccccc3)nc2-c2ccncc2)cc1OC	inactive	5.70	5.92	5.37	
COc1ccc(OC)c(C(=O)/C=C/c2cn(-c3ccccc3)nc2-c2ccc3c(c2)OCO3)c1	inactive	5.21	5.89	5.24	
O=C(/C=C/c1cn(-c2ccccc2)nc1-c1ccc2c(c1)OCO2)c1ccccc1	inactive	4.98	5.94	4.95	
O=C(/C=C/c1cn(-c2ccccc2)nc1-c1ccncc1)c1ccccc1	inactive	5.74	5.51	5.47	
O=C(/C=C/c1cn(-c2ccccc2)nc1-c1ccsc1)c1ccc2c(c1)OCO2	inactive	4.65	4.91	5.28	
COc1ccc(C(=O)/C=C/c2cn(-c3ccccc3)nc2-c2ccc3c(c2)OCO3)c(OC)c1	inactive	4.72	5.07	4.84	
COc1ccc(C(=O)/C=C/c2cn(-c3ccccc3)nc2-c2ccsc2)c(OC)c1OC	inactive	5.38	5.24	5.13	

SMILES	inhibition (Homo sapiens)	pIC50 (Huh-7 [1])	pIC50 (HCT-116)	pIC50 (MCF7)	further results
COc1ccc(C(=O)/C=C/c2cn(-c3ccccc3)nc2-c2ccsc2)c(OC)c1	inactive	5.52	5.66	5.05	
O=C(/C=C/c1cn(-c2ccccc2)nc1-c1ccsc1)c1ccccc1	inactive	5.33	5.29	5.72	
O=C(/C=C/c1cn(-c2ccccc2)nc1-c1ccncc1)c1ccc2c(c1)OCO2	inactive	6.40	5.28	6.10	
O=C(/C=C/c1cn(-c2ccccc2)nc1-c1ccc2c(c1)OCO2)c1cc[nH]c1	inactive	5.04	4.69	5.00	
COc1ccc(C(=O)/C=C/c2cn(-c3ccccc3)nc2-c2ccncc2)c(OC)c1OC	inactive	5.43	5.89	5.48	
COc1ccc(C(=O)/C=C/c2cn(-c3ccccc3)nc2-c2ccncc2)c(OC)c1	inactive	5.36	5.36	5.06	
O=C(/C=C/c1cn(-c2ccccc2)nc1-c1cccnc1)c1cc[nH]c1	inactive	5.48	5.13	5.16	
COc1cc(OC)c(C(=O)/C=C/c2cn(-c3ccccc3)nc2-c2ccsc2)c(OC)c1	inactive	5.21	5.28	5.57	
COc1cc(C(=O)/C=C/c2cn(-c3ccccc3)nc2-c2ccncc2)cc(OC)c1OC	inactive	5.46	6.52	5.46	
O=C(/C=C/c1cn(-c2ccccc2)nc1-c1ccc2c(c1)OCO2)c1ccc2c(c1)OCO2	inactive	5.00	4.57	4.76	
O=C(/C=C/c1cn(-c2ccccc2)nc1-c1cccnc1)c1ccccn1	inactive	5.19	5.68	5.38	
O=C(/C=C/c1cn(-c2ccccc2)nc1-c1cccnc1)c1ccsc1	inactive	5.77	5.89	6.30	
COc1ccc(C(=O)/C=C/c2cn(-c3ccccc3)nc2-c2ccc3c(c2)OCO3)cc1OC	inactive	4.81	4.94	4.93	
O=C(/C=C/c1cn(-c2ccccc2)nc1-c1cccnc1)c1ccccc1	inactive	5.64	5.70	5.39	
COc1ccc(C(=O)/C=C/c2cn(-c3ccccc3)nc2-c2ccsc2)cc1OC	inactive	5.54	5.80	5.55	
O=C(/C=C/c1cn(-c2ccccc2)nc1-c1cccnc1)c1ccc2c(c1)OCO2	inactive	5.17	5.74	5.25	
COc1ccc(C(=O)/C=C/c2cn(-c3ccccc3)nc2-c2cccnc2)cc1OC	inactive	5.51	5.37	5.77	
O=C(/C=C/c1cn(-c2ccccc2)nc1-c1ccncc1)c1cc[nH]c1	inactive	4.54	4.80	4.87	
COc1cc(C(=O)/C=C/c2cn(-c3ccccc3)nc2-c2ccc3c(c2)OCO3)cc(OC)c1OC	inactive	4.93	5.08	4.96	
O=C(/C=C/c1cn(-c2ccccc2)nc1-c1ccc2c(c1)OCO2)c1ccsc1	inactive	5.49	5.05	5.31	
